Source: ChEMBL document CHEMBL1800057, “Discovery of dual inducible/neuronal nitric oxide synthase (iNOS/nNOS) inhibitor development candidate 4-((2-cyclobutyl-1H-imidazo[4,5-b]pyrazin-1-yl)methyl)-7,8-difluoroquinolin-2(1H)-one (KD7332) part 2: identification of a novel, potent, and selective series of benzimidazole-quinolinone …” (J Med Chem, 2010)
Active and inactive are the calls of the source.

Experiments:
Mus musculus [1] = assay: Neurotoxicity in C57Bl/6j mouse assessed as inability to maintain equilibrium on rotarod up to 1000 mg/kg, po determined 1 to 3 hrs postdose by rotarod test; type: toxicity, organism-based; parameters: dose 1000 mg/kg, route oral; settings: in vivo
Procedure, shortened: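 Male C57Bl/6j mice were acclimated to the rotarod at 4 rpm, then given two training sessions on an accelerating rod (4-40 rpm over 300 s). Only mice with latencies >60 s were kept. After oral dosing, latency to fall from the accelerating rod was recorded at 1, 2 and 3 h.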

Mus musculus [2] = assay: Antinociceptive activity against formalin-induced pain in mouse assessed as attenuation of nocifensive phase 2 behaviors during phase 2 (25 to 45 mins post formalin injection) administered via oral gavage 30 mins before to formalin challenge; type: functional
Procedure, shortened: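 Mice were given compound by oral gavage in PEG/Tween 80/PVP + CMC vehicle 30 min before 20 μL of 5% formalin was injected into the left hind paw. Paw flinching, licking and biting were timed in 5 min bins by a single observer. Read-out was time in nociceptive behaviour at 25-45 min. Mean ± SE, n = 5-6, one-way ANOVA with post hoc tests.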

Mus musculus [3] = assay: Antiallodynic activity against von Frey hair mechanically stimulated neuropathic pain in mouse Chung model of neuropathic pain assessed as attenuation of tactile allodynia at 300 mg/kg, po; type: functional, organism-based; parameters: dose 300 mg/kg
Homo sapiens [4] = species on record: Homo sapiens; assay: Ratio of IC50 for human nNOS to EC50 for human iNOS
Rhesus monkey = assay: Inhibition of capsaicin-induced thermal hyperalgesia in rhesus monkey model; type: functional, organism-based; settings: Macaca mulatta
Homo sapiens [5] = species on record: Homo sapiens; assay: Ratio of IC50 for human eNOS to EC50 for human iNOS
Mus musculus [6] = assay: Antiallodynic activity against von Frey hair mechanically stimulated neuropathic pain in mouse Chung model of neuropathic pain assessed as attenuation of tactile allodynia at 30 mg/kg, po; type: functional, organism-based; parameters: dose 30 mg/kg
Procedure, shortened: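 Spinal nerve ligation (Chung) surgery done under isoflurane anaesthesia (5% induction, 2-3% maintenance). Only mice with baseline 50% withdrawal threshold ~0.2-0.3 g at days 5-10 after surgery were included. Von Frey filaments applied for 10 s each; 50% threshold calculated by Dixon up-down method. Compound given po at 30 mg/kg, and also 30 mg/kg BID for four days.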

Mus musculus [7] = assay: Antiallodynic activity against von Frey hair mechanically stimulated neuropathic pain in mouse Chung model of neuropathic pain assessed as attenuation of tactile allodynia at 30 mg/kg, po bid for 4 days; type: functional, organism-based; parameters: dose 30 mg/kg
Procedure, shortened: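 Spinal nerve ligation in mice under isoflurane (5% induction, 2-3% maintenance). Von Frey filaments pressed on the paw for up to 10 s. 50% withdrawal threshold derived by Dixon's up-down method. Only mice with baseline thresholds of ~0.2-0.3 g between 5 and 10 days post-surgery were included. Dosing was oral.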

[8] = Half life in mouse; type: ADME, organism-based; settings: in vivo
Homo sapiens [9] = species on record: Homo sapiens; assay: Selectivity for human iNOS over human eNOS
Procedure, shortened: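 Ratio of EC₅₀ values from transiently transfected HEK293 cells. iNOS: plasmid, 18 h with compound, 1400W control, n = 8/point. eNOS: 15 μg human eNOS plasmid, 24 h with compound at 37 °C, then A23187 (83 nM final) for 18 h, SEITU (100 μM final) control, n = 3/point. NO read by DAN fluorescence; each EC₅₀ from three runs of 10-point curves.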

[10] = Cmax in mouse at 1 mg/kg, iv and 10 mg/kg, po; type: ADME, organism-based; settings: in vivo
[11] = Oral bioavailability in mouse at 10 mg/kg; type: ADME, organism-based; settings: in vivo
[12] = Half life in mouse at 1 mg/kg, iv and 10 mg/kg, po; type: ADME, organism-based; settings: in vivo
[13] = Plasma clearance in mouse; type: ADME, organism-based
[14] = Volume of distribution at steady state in mouse at 1 mg/kg, iv and 10 mg/kg, po; type: ADME, organism-based; settings: in vivo, read-out: Vdss
[15] = Plasma clearance in mouse at 1 mg/kg, iv and 10 mg/kg, po; type: ADME, organism-based
[16] = target: T1, Nitric oxide synthase, inducible (Homo sapiens, UniProt P35228); assay: Inhibition of human iNOS
T1 sequence (P35228 whole entry): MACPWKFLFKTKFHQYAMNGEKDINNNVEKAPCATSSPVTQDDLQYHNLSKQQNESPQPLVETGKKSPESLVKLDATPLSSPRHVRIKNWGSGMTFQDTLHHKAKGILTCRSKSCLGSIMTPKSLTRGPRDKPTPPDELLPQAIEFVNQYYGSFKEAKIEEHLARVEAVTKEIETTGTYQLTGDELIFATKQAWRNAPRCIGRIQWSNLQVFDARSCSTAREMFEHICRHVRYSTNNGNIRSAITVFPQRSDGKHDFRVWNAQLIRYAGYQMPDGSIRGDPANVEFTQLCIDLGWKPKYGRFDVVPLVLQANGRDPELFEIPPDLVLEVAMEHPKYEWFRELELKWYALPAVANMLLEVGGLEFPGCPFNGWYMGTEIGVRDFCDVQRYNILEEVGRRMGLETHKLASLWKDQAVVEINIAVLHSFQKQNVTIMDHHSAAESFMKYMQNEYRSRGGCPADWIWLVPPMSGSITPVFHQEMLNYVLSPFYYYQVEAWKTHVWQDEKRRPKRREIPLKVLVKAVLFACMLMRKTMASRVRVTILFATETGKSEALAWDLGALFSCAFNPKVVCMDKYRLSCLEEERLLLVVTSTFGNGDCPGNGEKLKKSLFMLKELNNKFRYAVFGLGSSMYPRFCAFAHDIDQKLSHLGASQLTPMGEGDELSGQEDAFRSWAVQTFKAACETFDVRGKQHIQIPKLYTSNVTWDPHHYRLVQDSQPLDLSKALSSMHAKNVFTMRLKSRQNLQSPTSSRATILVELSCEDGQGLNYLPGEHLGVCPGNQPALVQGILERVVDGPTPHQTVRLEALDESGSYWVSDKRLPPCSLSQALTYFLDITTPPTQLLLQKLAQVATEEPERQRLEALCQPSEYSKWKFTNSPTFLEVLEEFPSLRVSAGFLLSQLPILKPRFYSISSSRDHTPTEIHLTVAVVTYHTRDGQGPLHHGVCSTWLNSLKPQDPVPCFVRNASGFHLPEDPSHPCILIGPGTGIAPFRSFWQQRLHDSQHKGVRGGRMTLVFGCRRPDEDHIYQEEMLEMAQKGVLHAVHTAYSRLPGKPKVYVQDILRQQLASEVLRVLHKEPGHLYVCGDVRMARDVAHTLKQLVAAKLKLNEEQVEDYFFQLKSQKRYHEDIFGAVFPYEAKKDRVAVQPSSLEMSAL
Procedure, shortened: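 HEK293 cells grown to about 70% confluence in DMEM with 10% FBS and pen/strep, then transiently transfected with human iNOS plasmid using Fugene 6 for 4 h at 37 °C, 10% CO₂. Cells replated at 5e5 cells/mL and treated at once with compound; 1400W (100 μM final) as positive control. After 18 h, NO read as DAN-nitrite fluorescence. EC₅₀ from three runs, 10-point curves, n = 8/point.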

Nitric oxide synthase 3 = target: T2, Nitric oxide synthase 3 (Homo sapiens, UniProt P29474); assay: Inhibition of human eNOS expressed in HEK293 cells assessed as inhibition A23187 induced nitric oxide production incubated for 24 hrs measured after 18 hrs of […] challenge using 2,3-diaminonaphthalene by fluorescence assay; type: cell-based
T2 sequence (P29474 whole entry): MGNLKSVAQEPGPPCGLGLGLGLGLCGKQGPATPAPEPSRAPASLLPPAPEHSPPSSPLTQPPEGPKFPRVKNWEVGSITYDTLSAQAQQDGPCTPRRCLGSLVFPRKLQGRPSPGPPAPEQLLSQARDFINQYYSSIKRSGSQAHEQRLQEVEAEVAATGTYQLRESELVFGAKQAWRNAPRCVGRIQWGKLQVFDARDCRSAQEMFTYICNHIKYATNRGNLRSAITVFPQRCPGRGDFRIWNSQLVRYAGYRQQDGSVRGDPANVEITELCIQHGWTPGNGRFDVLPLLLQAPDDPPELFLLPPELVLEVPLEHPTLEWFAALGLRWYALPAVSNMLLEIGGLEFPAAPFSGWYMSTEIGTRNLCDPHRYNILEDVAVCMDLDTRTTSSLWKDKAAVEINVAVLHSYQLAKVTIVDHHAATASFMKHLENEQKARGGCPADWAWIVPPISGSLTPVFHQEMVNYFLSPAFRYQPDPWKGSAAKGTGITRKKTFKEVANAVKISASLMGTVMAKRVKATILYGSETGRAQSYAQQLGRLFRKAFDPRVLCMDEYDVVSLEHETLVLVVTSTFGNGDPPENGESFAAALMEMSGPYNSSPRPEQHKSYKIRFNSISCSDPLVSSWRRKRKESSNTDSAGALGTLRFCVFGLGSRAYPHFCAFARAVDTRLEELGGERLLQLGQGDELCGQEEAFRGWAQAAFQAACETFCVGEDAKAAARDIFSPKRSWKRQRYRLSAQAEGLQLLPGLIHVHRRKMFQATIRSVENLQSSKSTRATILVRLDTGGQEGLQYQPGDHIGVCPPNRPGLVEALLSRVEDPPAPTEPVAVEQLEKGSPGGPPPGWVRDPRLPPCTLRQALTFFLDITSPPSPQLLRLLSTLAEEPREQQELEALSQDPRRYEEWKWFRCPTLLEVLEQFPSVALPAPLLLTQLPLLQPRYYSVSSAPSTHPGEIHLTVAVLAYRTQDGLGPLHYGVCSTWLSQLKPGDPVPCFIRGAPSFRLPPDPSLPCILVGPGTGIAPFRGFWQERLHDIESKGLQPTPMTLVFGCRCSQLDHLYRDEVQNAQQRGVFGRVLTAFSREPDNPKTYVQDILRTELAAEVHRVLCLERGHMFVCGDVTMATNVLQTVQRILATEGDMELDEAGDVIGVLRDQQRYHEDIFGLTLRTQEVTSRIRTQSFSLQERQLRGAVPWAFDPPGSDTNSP
Procedure, shortened: (§1)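 HEK293 cells transfected for 4 h at 37 °C with human nNOS (10 μg) or human eNOS (15 μg) plasmid (Fugene 6, 3:1). Cells replated at 5e5 cells/mL and dosed with compound at once; SEITU (100 μM final) as positive control. After 24 h, cells activated with A23187 (83 nM final) for eNOS or ionomycin (30 μM final) for nNOS. NO read 18 h later as nitrite-DAN fluorescence.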

[17] = target: T3, Nitric oxide synthase 3 (Homo sapiens) (UniProt P29474); assay: Inhibition of human eNOS expressed in HEK293 cells assessed as inhibition A23187 induced nitric oxide production at 100 uM incubated for 24 hrs measured after 18 hrs of […] challenge using 2,3-diaminonaphthalene by fluorescence assay; type: cell-based
T3 sequence (whole entry): T2 sequence (P29474 whole entry)

Nitric oxide synthase 1 [18] = target: T4, Nitric oxide synthase 1 (Homo sapiens, UniProt P29475); assay: Inhibition of human nNOS expressed in HEK293 cells assessed as inhibition ionomycin induced nitric oxide production incubated for 24 hrs measured after 18 hrs of ionomycin challenge using 2,3-diaminonaphthalene by fluorescence assay; type: cell-based; procedure, shortened: as §1
T4 sequence (P29475 whole entry): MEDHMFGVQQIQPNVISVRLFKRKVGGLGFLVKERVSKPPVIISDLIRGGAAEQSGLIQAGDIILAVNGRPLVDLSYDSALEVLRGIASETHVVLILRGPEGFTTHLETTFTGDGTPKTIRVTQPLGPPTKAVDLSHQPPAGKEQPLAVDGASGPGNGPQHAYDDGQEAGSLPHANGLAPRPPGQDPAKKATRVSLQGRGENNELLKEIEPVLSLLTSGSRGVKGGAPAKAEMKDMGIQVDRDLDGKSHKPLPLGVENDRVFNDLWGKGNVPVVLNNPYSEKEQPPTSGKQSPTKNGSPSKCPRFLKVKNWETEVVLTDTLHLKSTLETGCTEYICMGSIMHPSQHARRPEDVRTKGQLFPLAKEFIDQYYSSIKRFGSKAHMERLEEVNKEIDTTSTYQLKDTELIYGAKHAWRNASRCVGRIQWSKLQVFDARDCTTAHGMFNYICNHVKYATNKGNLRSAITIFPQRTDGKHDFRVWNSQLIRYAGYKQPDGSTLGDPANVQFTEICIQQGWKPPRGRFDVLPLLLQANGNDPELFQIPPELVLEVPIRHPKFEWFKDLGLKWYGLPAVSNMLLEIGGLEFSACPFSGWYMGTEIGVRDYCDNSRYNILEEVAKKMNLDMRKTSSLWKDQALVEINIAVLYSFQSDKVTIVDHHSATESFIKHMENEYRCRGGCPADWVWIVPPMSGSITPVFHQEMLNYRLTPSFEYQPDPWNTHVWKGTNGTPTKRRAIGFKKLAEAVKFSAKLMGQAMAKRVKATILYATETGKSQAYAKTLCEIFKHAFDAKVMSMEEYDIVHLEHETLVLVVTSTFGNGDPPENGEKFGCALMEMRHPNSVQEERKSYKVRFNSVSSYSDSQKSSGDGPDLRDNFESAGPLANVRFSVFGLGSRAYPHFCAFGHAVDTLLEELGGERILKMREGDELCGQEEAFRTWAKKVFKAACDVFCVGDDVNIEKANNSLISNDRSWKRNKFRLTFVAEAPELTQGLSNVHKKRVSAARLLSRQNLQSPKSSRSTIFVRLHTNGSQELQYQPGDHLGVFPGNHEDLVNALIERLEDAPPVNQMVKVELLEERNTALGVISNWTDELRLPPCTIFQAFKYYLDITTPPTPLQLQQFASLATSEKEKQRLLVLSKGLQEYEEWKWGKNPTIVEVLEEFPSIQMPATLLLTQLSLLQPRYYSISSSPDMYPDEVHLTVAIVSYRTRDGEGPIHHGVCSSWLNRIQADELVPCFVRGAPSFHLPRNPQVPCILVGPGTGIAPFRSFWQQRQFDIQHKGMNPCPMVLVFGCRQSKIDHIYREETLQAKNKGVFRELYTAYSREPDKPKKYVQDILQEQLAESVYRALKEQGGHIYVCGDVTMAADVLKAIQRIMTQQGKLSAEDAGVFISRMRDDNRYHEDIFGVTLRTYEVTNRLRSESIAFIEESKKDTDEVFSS

[19] = target: T1, Nitric oxide synthase, inducible; assay: Inhibition of human iNOS expressed in HEK293 cells assessed as inhibition of nitric oxide production after 18 hrs using 2,3-diaminonaphthalene by fluorescence assay; type: cell-based
Procedure, shortened: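 HEK293 cells grown to ~70% confluence in DMEM/10% FBS with pen/strep, transiently transfected with 10 μg human or murine iNOS plasmid plus Fugene 6 for 4 h at 37 °C, 10% CO2. Cells replated at 5e5 cells/mL and dosed with compound at once; 1400W (100 μM final) as positive control. After 18 h, DAN (10 μg/mL final) in HCl (0.1 N final) added for 20 min at room temperature. Fluorescence read after NaOH (0.12 N final).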

Nitric oxide synthase 1 [20] = target: T4, Nitric oxide synthase 1; assay: Inhibition of human nNOS expressed in HEK293 cells assessed as inhibition ionomycin induced nitric oxide production at 100 uM incubated for 24 hrs measured after 18 hrs of ionomycin challenge using 2,3-diaminonaphthalene by fluorescence assay; type: cell-based
Liver = assay: Half life in mouse liver microsomes assessed as formation of oxidation product and glucuronide conjugate; type: ADME, Microsome
Procedure, shortened: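 Mouse liver microsomes run under combined phase I oxidation and phase II glucuronide conjugation; half-life reported in minutes.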

Structure (SMILES): NCC1(CC(=O)O)CCCCC1 [GABAPENTIN]
- Activity (Mus musculus [1]): Dose-dependent effect
- ED50 (Mus musculus [2]): 110 mg/kg
- Activity (Mus musculus [3]): Active

Structure (SMILES): O=c1cc(Cn2c(C3CCC3)nc3nccnc32)c2ccc(F)c(F)c2[nH]1
- Ratio EC50 (Homo sapiens [4]): 3.3
- inhibition (Rhesus monkey): Active
- Ratio EC50 (Homo sapiens [5]): 180
- Activity (Mus musculus [6]): Active
- Activity (Mus musculus [7]): Active

Structure (SMILES): Cc1ncsc1C(=O)N(Cc1cc(=O)[nH]c2c(F)cccc12)c1cccc(Cl)c1
- half-life [8]: 12 min
- Selectivity ratio (Homo sapiens [9]): > 2000
- Cmax [10]: 1400 ng/mL
- bioavailability [11]: 7%
- half-life [12]: 12 min
- clearance [13]: > 100 mL/min/kg
- Vd [14]: 1.6 L/kg
- clearance [15]: > 100 mL/min/kg
- IC50 [16]: 0.011 µM

Structure (SMILES): CC(C)(C)c1nc2ccccc2n1Cc1cc(=O)[nH]c2c(F)c(F)ccc12
- EC50 (Nitric oxide synthase 3): > 100 µM
- inhibition [17]: < 50%
- EC50 (Nitric oxide synthase 1 [18]): > 100 µM
- EC50 [19]: 48 µM
- Ratio EC50 (Homo sapiens [4]): > 2
- inhibition (Nitric oxide synthase 1 [20]): < 50%
- Ratio EC50 (Homo sapiens [5]): > 2
- t1/2 (Liver): > 120 min

Structure (SMILES): CN1CC[C@]23c4c5ccc(O)c4O[C@H]2[C@@H](O)C=C[C@H]3[C@H]1C5
- Activity (Mus musculus [7]): Active
